Entries after “also recorded” stand apart in the source; their conditions may differ.
Columns and labels:
[1] = system: DU145 (human prostate cell line); assay: MTT cytotoxicity assay, DU145; assay type: cell-based; settings: DU-145, 48 h, read-out: IC50 DU145
Procedure, shortened: (§1)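 ATCC cells grown in DMEM with 10% FBS, 2 mM L-glutamine and 100 μg/mL penicillin–streptomycin at 37 °C, 5% CO2. Medium refreshed, 10 μL of 12 mM MTT stock added, then 4 h in the dark at 37 °C. Formazan dissolved in DMSO and read at 570 nm against media-only blanks. Three independent experiments; IC50 by linear regression.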

[2] = system: erythrocytes (heparinized human blood); assay: Erythrocyte osmotic fragility; assay type: cell-based; settings: 1 μL of 10 mg mL^−1 stock, 37 °C, 30 min
[3] = system: SKBR-3 (human breast cancer cell line); assay: MTT cytotoxicity assay, SKBR-3; assay type: cell-based; settings: SK-BR-3, 48 h, read-out: IC50 SKBR-3
Procedure, shortened: as §1

[4] = system: HepG2 (Human hematoma cell line); assay: MTT cytotoxicity assay, HEPG2; assay type: cell-based; settings: HepG2, 48 h, read-out: IC50 HEPG2
Procedure, shortened: as §1

[5] = system: HEK-293 (human embryonic kidney cell line); assay: MTT cytotoxicity assay, HEK-293; assay type: cell-based; settings: HEK293, 48 h, read-out: IC50 HEK-293
Swiss albino mice = assay: In vivo acute oral toxicity of compound 5n; settings: for ALKP / Albumin / Bilirubin / Body weight / Cholesterol / Creatinine / Haemoglobin / RBC / SGOT / SGPT / Serum protein / Triglycerides / WBC: n = 6
Procedure, shortened: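 30 Swiss albino mice (15 male, 15 female; 22–25 g), 7-day acclimatization, 22 ± 5 °C, 12 h light/dark, standard feed and water ad libitum. Five groups of 3 male + 3 female. Single oral dose of test compound at 5, 50, 300 or 1000 mg kg−1, suspended in gum acacia and 0.7% CMC; controls received vehicle. Clinical observation, body weight, haematology, serum biochemistry, organ weights; mean ± SE, n = 6, compared with control.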

[6] = system: Candida tropicalis MTCC 230; assay: Agar well diffusion, antifungal; assay type: cell-based; settings: 1 mg/mL, 18 hrs
Procedure, shortened: (§2)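 Fungal strains kept like the bacteria (Mueller–Hinton media) but at 30 °C. Agar well diffusion per CLSI (2012): inoculum spread over the agar, 6–8 mm wells punched, and 20–100 μL test compound added per well. Plates incubated at 30 °C and zone of inhibition diameter read in mm.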

[7] = system: Candida albicans MTCC 227; assay: Agar well diffusion, antifungal; assay type: cell-based; settings: for zone of inhibition at 1000 µg/mL: Candida albicans, MTCC227, 18 h, read-out: Zone of inhibition Candida albicans
Procedure, shortened: as §2

[8] = system: Staphylococcus aureus MTCC 96; assay: Agar well diffusion, antibacterial; assay type: cell-based; settings: 1 mg/mL, 18 hrs
Procedure, shortened: (§3)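 Agar well diffusion per CLSI (2012). Bacteria grown on Mueller–Hinton agar and kept in Mueller–Hinton broth at 37 °C for 24 h. Inoculum spread evenly over the agar, 6–8 mm wells punched, and each well loaded with 20–100 μL test compound. Plates incubated at 37 °C and zones of inhibition measured in mm.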

[9] = system: Klebsiella pneumoniae MTCC 109; assay: Agar well diffusion, antibacterial; assay type: cell-based; settings: 1 mg/mL, 18 hrs
Procedure, shortened: as §3

[10] = system: Bacillus subtilis MTCC 121; assay: Agar well diffusion, antibacterial; assay type: cell-based; settings: 1 mg/mL, 18 hrs
Procedure, shortened: as §3

[11] = system: Escherichia coli MTCC 730; assay: Agar well diffusion, antibacterial; assay type: cell-based; settings: 1 mg/mL, 18 hrs
Procedure, shortened: as §3

[12] = single acute oral dose 5, 50, 300, 1000 mg kg^−1
[13] = single oral dose 5 mg kg^−1, mean ± SE
[14] = single oral dose 50 mg kg^−1, mean ± SE
[15] = single oral dose 300 mg kg^−1, mean ± SE
[16] = single oral dose 1000 mg kg^−1, mean ± SE

## O=C(/C=C/C=C/c1ccccc1)c1ccccc1OCc1ccc(Cl)c(Cl)c1 [Compound 5b, (2E,4E)-1-(2-((3,4-dichlorobenzyl)oxy)phenyl)-5-phenylpenta-2,4-dien-1-one]
[1]
  IC50: 17.9 ± 3.4 µM
[2]
  MEF50 (Mean Erythrocyte Fragility; concentration of PBS at which 50% of erythrocytes undergo hemolysis): 0.538
[3]
  IC50: 22.4 ± 2.4 µM
[4]
  IC50: 9.19 ± 0.6 µM
[5]
  IC50: 20.4 ± 1.6 µM

## O=C(/C=C/C=C/c1ccccc1)c1ccccc1OCc1cccc(Cl)c1 [Compound 5a, (2E,4E)-1-(2-((3-Chlorobenzyl)oxy)phenyl)-5-phenylpenta-2,4-dien-1-one]
[1]
  IC50: 45.2 ± 2.1 µM
[3]
  IC50: 20.8 ± 1.7 µM
[4]
  IC50: 40.3 ± 2.9 µM
[5]
  IC50: 30.1 ± 8.3 µM

## O=C(/C=C/C=C/c1ccccc1)c1ccccc1OCc1ccc(F)cc1 [Compound 5e, (2E,4E)-1-(2-((4-Fluorobenzyl)oxy)phenyl)-5-phenylpenta-2,4-dien-1-one]
[1]
  IC50: 278.6 ± 1.7 µM
[3]
  IC50: 56.1 ± 1.8 µM
[4]
  IC50: 282 ± 5.7 µM
[5]
  IC50: 49.8 ± 2.8 µM

## O=c1c(O)c(-c2ccc(O)c(O)c2)oc2cc(O)cc(O)c12 [Quercetin, reference compound]
[2]
  MEF50 (Mean Erythrocyte Fragility; concentration of PBS at which 50% of erythrocytes undergo hemolysis): 0.431

## O=C(/C=C/C=C/c1ccccc1)c1ccccc1OCCBr [Compound 5n, (2E,4E)-1-(2-(2-Bromoethoxy)phenyl)-5-phenylpenta-2,4-dien-1-one]
Swiss albino mice; oral
  Dose well tolerated / safe as a single acute oral dose: up to 1000 mg kg^−1
Swiss albino mice; [12]
  Gross pathology, absolute and relative organ weights: no significant abnormalities in absolute or relative organ weights
  Morbidity, mortality, abnormal clinical signs: no morbidity, mortality, or abnormal clinical signs; also recorded: no morbidity, mortality
Swiss albino mice; [13]
  ALKP: 170.67 ± 13.43 U L^−1
  Albumin: 2.55 ± 0.19 g/dL
  Bilirubin: 0.50 ± 0.00 mg/dL
  Body weight: 31.33 ± 1.54 g
  Cholesterol: 113.94 ± 4.49 mg/dL
  Creatinine: 0.92 ± 0.08 mg/dL
  Haemoglobin: 12.74 ± 0.51 g/dL
  RBC: 8.20 ± 0.60 million per mm^3
  SGOT: 20.84 ± 0.88 U L^−1
  SGPT: 16.76 ± 0.67 U L^−1
  Serum protein: 5.85 ± 0.13 mg/mL
  Triglycerides: 111.43 ± 4.39 mg/dL
  WBC: 9.48 ± 0.68 1000*/mm^3
Swiss albino mice; [14]
  ALKP: 164.25 ± 13.54 U L^−1
  Albumin: 2.58 ± 0.07 g/dL
  Bilirubin: 0.51 ± 0.00 mg/dL
  Body weight: 28.33 ± 0.72 g
  Cholesterol: 110.16 ± 3.57 mg/dL
  Creatinine: 0.86 ± 0.06 mg/dL
  Haemoglobin: 12.68 ± 0.67 g/dL
  RBC: 7.77 ± 0.66 million per mm^3
  SGOT: 20.60 ± 1.71 U L^−1
  SGPT: 18.63 ± 0.59 U L^−1
  Serum protein: 5.76 ± 0.16 mg/mL
  Triglycerides: 111.02 ± 5.61 mg/dL
  WBC: 9.54 ± 0.79 1000*/mm^3
Swiss albino mice; [15]
  ALKP: 173.23 ± 14.47 U L^−1
  Albumin: 2.55 ± 0.19 g/dL
  Bilirubin: 0.49 ± 0.02 mg/dL
  Body weight: 31.82 ± 0.96 g
  Cholesterol: 111.51 ± 3.48 mg/dL
  Creatinine: 0.90 ± 0.13 mg/dL
  Haemoglobin: 12.68 ± 0.71 g/dL
  RBC: 7.34 ± 0.38 million per mm^3
  SGOT: 19.39 ± 1.51 U L^−1
  SGPT: 18.03 ± 0.64 U L^−1
  Serum protein: 5.86 ± 0.18 mg/mL
  Triglycerides: 110.41 ± 3.90 mg/dL
  WBC: 10.13 ± 0.50 1000*/mm^3
Swiss albino mice; [16]
  ALKP: 170.75 ± 6.26 U L^−1
  Albumin: 2.70 ± 0.09 g/dL
  Bilirubin: 0.47 ± 0.04 mg/dL
  Body weight: 27.92 ± 1.30 g
  Cholesterol: 107.82 ± 3.48 mg/dL
  Creatinine: 0.97 ± 0.09 mg/dL
  Haemoglobin: 12.42 ± 0.55 g/dL
  RBC: 7.54 ± 0.62 million per mm^3
  SGOT: 19.73 ± 1.43 U L^−1
  SGPT: 17.55 ± 1.23 U L^−1
  Serum protein: 5.93 ± 0.13 mg/mL
  Triglycerides: 108.74 ± 2.77 mg/dL
[1]
  IC50: 8.72 ± 1.8 µM
[2]
  MEF50 (Mean Erythrocyte Fragility; concentration of PBS at which 50% of erythrocytes undergo hemolysis): 0.457
[3]
  IC50: 7.69 ± 2.8 µM
[4]
  IC50: 9.38 ± 1.6 µM
[5]
  IC50: 18.5 ± 1.1 µM

## O=C(/C=C/C=C/c1ccccc1)c1ccccc1OCc1ccccc1Br [Compound 5h, (2E,4E)-1-(2-((2-Bromobenzyl)oxy)phenyl)-5-phenylpenta-2,4-dien-1-one]
[1]
  IC50: 28.6 ± 2.2 µM
[3]
  IC50: 244 ± 4.7 µM
[4]
  IC50: 45 ± 3.3 µM
[5]
  IC50: 23.4 ± 4.7 µM

## CCCCCCOc1ccccc1C(=O)/C=C/C=C/c1ccccc1 [Compound 5l, (2E,4E)-1-(2-(Hexyloxy)phenyl)-5-phenylpenta-2,4-dien-1-one]
[6]
  Zone of inhibition Candida tropicalis: showed activity
[7]; 1 mg/mL, 18 hrs
  Zone of inhibition Candida albicans: showed activity
[7]
  zone of inhibition at 1000 µg/mL: 8 mm
[1]
  IC50: 29 ± 2.1 µM
[3]
  IC50: 23.5 ± 4.1 µM
[4]
  IC50: 46.7 ± 2.2 µM
[5]
  IC50: 98 ± 10.1 µM

## O=C(/C=C/C=C/c1ccccc1)c1ccccc1O [Compound 3, (2E,4E)-1-(2-hydroxyphenyl)-5-phenylpenta-2,4-dien-1-one]
[1]
  IC50: 83.5 ± 7.3 µM
[3]
  IC50: 20.8 ± 4.1 µM
[4]
  IC50: 40.1 ± 2 µM
[5]
  IC50: 67.4 ± 9.1 µM

## Cc1ccc(COc2ccccc2C(=O)/C=C/C=C/c2ccccc2)cc1 [Compound 5j, (2E,4E)-1-(2-((4-Methylbenzyl)oxy)phenyl)-5-phenylpenta-2,4-dien-1-one]
[1]
  IC50: 21.3 ± 5.6 µM
[3]
  IC50: 7.87 ± 2.1 µM
[4]
  IC50: 25.7 ± 1.5 µM
[5]
  IC50: 23.6 ± 1.4 µM

## O=C/C=C/c1ccccc1 [Compound 1, (E)-3-phenylprop-2-enal, reference compound]
[8]
  Zone of inhibition Staphylococcus aureus: 7–8 mm
[9]
  Zone of inhibition Klebsiella pneumoniae: 7–8 mm
[10]
  Zone of inhibition Bacillus subtilis: 7–8 mm
[7]
  zone of inhibition at 1000 µg/mL: 11 mm
[11]
  Zone of inhibition Escherichia coli: 7–8 mm
[1]
  IC50: 22.4 ± 1.6 µM
[3]
  IC50: 13.9 ± 1.6 µM
[4]
  IC50: 21.8 ± 1 µM
[5]
  IC50: 20.6 ± 1 µM

## O=C(/C=C/C=C/c1ccccc1)c1ccccc1OCc1ccccc1Cl [Compound 5d, (2E,4E)-1-(2-((2-Chlorobenzyl)oxy)phenyl)-5-phenylpenta-2,4-dien-1-one]
[1]
  IC50: 46.1 ± 1.1 µM
[3]
  IC50: 75.9 ± 4.8 µM
[4]
  IC50: 41.4 ± 3.9 µM
[5]
  IC50: 203 ± 5.3 µM

## O=C(/C=C/C=C/c1ccccc1)c1ccccc1OCc1ccc(Br)cc1 [Compound 5g, (2E,4E)-1-(2-((4-Bromobenzyl)oxy)phenyl)-5-phenylpenta-2,4-dien-1-one]
[1]
  IC50: 16.9 ± 2.3 µM
[3]
  IC50: 15.7 ± 2.8 µM
[4]
  IC50: 25.8 ± 1.6 µM
[5]
  IC50: 27.6 ± 4.2 µM

## CCCCCOc1ccccc1C(=O)/C=C/C=C/c1ccccc1 [Compound 5m, (2E,4E)-1-(2-(Pentyloxy)phenyl)-5-phenylpenta-2,4-dien-1-one]
[1]
  IC50: 126.8 ± 0.2 µM
[3]
  IC50: 125 ± 6 µM
[4]
  IC50: 33.2 ± 0.7 µM
[5]
  IC50: 104 ± 7.3 µM

## N#Cc1ccccc1COc1ccccc1C(=O)/C=C/C=C/c1ccccc1 [Compound 5i, 2-((2-((2E,4E)-5-Phenylpenta-2,4-dienoyl)phenoxy)methyl) benzonitrile]
[1]
  IC50: 68.4 ± 2.8 µM
[3]
  IC50: 75.3 ± 2.1 µM
[4]
  IC50: 42 ± 2.1 µM
[5]
  IC50: 48.2 ± 5 µM

## COc1cccc2c1C(=O)c1c(O)c3c(c(O)c1C2=O)C[C@@](O)(C(=O)CO)C[C@@H]3O[C@H]1C[C@H](N)[C@H](O)[C@H](C)O1 [Doxorubicin, reference compound]
[1]
  IC50: 0.45 ± 0.52 µM
[3]
  IC50: 0.7 ± 0.56 µM
[4]
  IC50: 2.5 ± 1.42 µM

## O=C(/C=C/C=C/c1ccccc1)c1ccccc1OCc1ccccc1 [Compound 5k, (2E,4E)-1-(2-(Benzyloxy)phenyl)-5-phenylpenta-2,4-dien-1-one]
[1]
  IC50: 55.6 ± 3.7 µM
[3]
  IC50: 80.3 ± 8.7 µM
[4]
  IC50: 46.6 ± 1.4 µM
[5]
  IC50: 109.4 ± 0.7 µM

## O=C(/C=C/C=C/c1ccccc1)c1ccccc1OCc1ccc(Cl)cc1 [Compound 5c, (2E,4E)-1-(2-((4-Chlorobenzyl)oxy)phenyl)-5-phenylpenta-2,4-dien-1-one]
[1]
  IC50: 47.1 ± 4.5 µM
[3]
  IC50: 30.7 ± 2 µM
[4]
  IC50: 40.17 ± 0.2 µM
[5]
  IC50: 22.3 ± 1.2 µM
